# According to the RNAGym collection of RNA variant scans (doi:10.1002/anie.201605470):
# B1: Osa-1-4 twister ribozyme (parent)
# chain: CCGCCUAACACUGCCAAUGCCGGUCCCAAGCCCGGAUAAAAGUGGAGGGGGCGG
# Variants of: B1
# Test: self-cleavage, relative activity (ratio to wild type); higher = more cleavage; co-transcriptional
# Method in brief: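 Relative activity is the fraction cleaved divided by that of the wild-type ribozyme. The library came from a DNA template for a 54-nucleotide Oryza sativa twister ribozyme, doped at the 48 positions downstream of the cleavage site with 97 % wild-type base and 1 % of each other base. After 2 h of in vitro transcription at 37 °C with co-transcriptional self-cleavage, the RNA was reverse-transcribed with a template-switching oligonucleotide, amplified by PCR and deep-sequenced, and reads with or without upstream sequence gave the cleavage status.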
row,Variant,self-cleavage
1,CCGCCUAACACUGACAAUGCCGGUCCCAAGGCCGGAUAAAAGUGGAGGGGGCGG,0.02
2,CCGCCUAACACUGACAAUGCCGGUCCCAAGACCGGAUAAAAGUGGAGGGGGCGG,0.03
3,CCGCCUAACACUGACAAUGCCGGUCCCAAGUCCGGAUAAAAGUGGAGGGGGCGG,0.04
4,CCGCCUAACACUGACAAUACCGGUCCCAAGCCCGGAUAAAAGUGGAGGGGGCGG,0.1
5,CCGCCUAACACUGACAAUUCCGGUCCCAAGCCCGGAUAAAAGUGGAGGGGGCGG,0.07
6,CCGCCUAACACUGACAAUCCCGGUCCCAAGCCCGGAUAAAAGUGGAGGGGGCGG,0.04
7,CCGCCUAACACUGAUAAUGCCGGUCCCAAGCCCGGAUAAAAGUGGAGGGGGCGG,0.05
8,CCGCCUAACACUGAGAAUGCCGGUCCCAAGCCCGGAUAAAAGUGGAGGGGGCGG,0.05
9,CCGCCUAACACUGAAAAUGCCGGUCCCAAGCCCGGAUAAAAGUGGAGGGGGCGG,0.07
10,CCGCCUAACACUUCCAAUGCCGGUCCCAAGCCCGGAUAAAAGCGGAGGGGGCGG,0.03
11,CCGCCUAACACUUCCAAUGCCGGUCCCAAGCCCGGAUAAAAGGGGAGGGGGCGG,0.04
12,CCGCCUAACACUUCCAAUGCCGGUCCCAAGCCCGGAUAAAAGAGGAGGGGGCGG,0.02
13,CCGCCUAACACAUCCAAUGCCGGUCCCAAGCCCGGAUAAAAGUGGAGGGGGCGG,0.02
14,CCGCCUAACACCUCCAAUGCCGGUCCCAAGCCCGGAUAAAAGUGGAGGGGGCGG,0.05
15,CCGCCUAACACGUCCAAUGCCGGUCCCAAGCCCGGAUAAAAGUGGAGGGGGCGG,0.14
16,CCGCCUAACACUUCCAAUGCCGGUCCCAAGCCCGGAUAAAAGUGUAGGGGGCGG,0.02
17,CCGCCUAACACUUCCAAUGCCGGUCCCAAGCCCGGAUAAAAGUGCAGGGGGCGG,0.01
18,CCGCCUAACACUGACAAUGCCGGUCCCAAGCCCGGAUAAAAGUAGAGGGGGCGG,0.07
19,CCGCCUAACACUGACAAUGCCUGUCCCAAGCCCGGAUAAAAGUGGAGGGGGCGG,0.05
20,CCGCCUAACACUGACAAUGCCAGUCCCAAGCCCGGAUAAAAGUGGAGGGGGCGG,0.08
21,CCGCCUAACACUGACAAUGCCCGUCCCAAGCCCGGAUAAAAGUGGAGGGGGCGG,0.02
22,CCGCCUAACACUUCCAAUGCCGGGCCCAAGCCCGGAUAAAAGUGGAGGGGGCGG,0.02
23,CCGCCUAACACUUCCAAUGCCGGACCCAAGCCCGGAUAAAAGUGGAGGGGGCGG,0.01
24,CCGCCUAACACUUCCAAUGCCGGCCCCAAGCCCGGAUAAAAGUGGAGGGGGCGG,0.03

row,Variant,self-cleavage
1,CCGCCUAACACUUCCAAUGCCGGUCCCAAGCCCGGAUAAAAGUGGAGGGGCCGG,0.01
2,CCGCCUAACACUUCCAAUGCCGGUCCCAAGCCCGGAUAAAAGUGGAGGGGACGG,0.02
3,CCGCCUAACACUUCCAAUGCCGGUCCCAAGCCCGGAUAAAAGUGGAGGGGUCGG,0.02
4,CCGCCUAACACUCACAAUGCCGGUCCCAAGCCCGGAUAAAAGUGGAGGGGGCGG,0.02
5,CCGCCUAACACUUACAAUGCCGGUCCCAAGCCCGGAUAAAAGUGGAGGGGGCGG,0.02
6,CCGCCUAACACUAACAAUGCCGGUCCCAAGCCCGGAUAAAAGUGGAGGGGGCGG,0.03
7,CCGCCUAACACUUCCAAUGCCGGUCCCAAGCCCGGAGAAAAGUGGAGGGGGCGG,0.04
8,CCGCCUAACACUUCCAAUGCCGGUCCCAAGCCCGGACAAAAGUGGAGGGGGCGG,0.03
9,CCGCCUAACACUUCCAAUGCCGGUCCCAAGCCCGGAAAAAAGUGGAGGGGGCGG,0.02
10,CCGCCUAACACUGACAAUGCCGGUCCCAAGCCCGCAUAAAAGUGGAGGGGGCGG,0.05
11,CCGCCUAACACUGACAAUGCCGGUCCCAAGCCCGUAUAAAAGUGGAGGGGGCGG,0.09
12,CCGCCUAACACUGACAAUGCCGGUCCCAAGCCCGAAUAAAAGUGGAGGGGGCGG,0.12
13,CCGCCUAACACUGACAAUGCCGGUCCCAAGCUCGGAUAAAAGUGGAGGGGGCGG,0.03
14,CCGCCUAACACUGACAAUGCCGGUCCCAAGCGCGGAUAAAAGUGGAGGGGGCGG,0.03
15,CCGCCUAACACUGACAAUGCCGGUCCCAAGCACGGAUAAAAGUGGAGGGGGCGG,0.05
16,CCGCCUAACACUGACAAUGCCGGUGCCAAGCCCGGAUAAAAGUGGAGGGGGCGG,0.02
17,CCGCCUAACACUGACAAUGCCGGUACCAAGCCCGGAUAAAAGUGGAGGGGGCGG,0.05
18,CCGCCUAACACUGACAAUGCCGGUUCCAAGCCCGGAUAAAAGUGGAGGGGGCGG,0.07
19,CCGCCUAACACUUCCAAUGCCGGUCCCAAGCCCGGAUAAAAGUGGAAGGGGCGG,0.02
20,CCGCCUAACACUUCCAAUGCCGGUCCCAAGCCCGGAUAAAAGUGGACGGGGCGG,0.01
21,CCGCCUAACACUUCCAAUGCCGGUCCCAAGCCCGGAUAAAAGUGGAUGGGGCGG,0.02
22,CCGCCUAACACUUCCAAUGCCGGUCCCAAGCCCGGAUAAAAGUGGAGGGGGCGA,0.03
23,CCGCCUAACACUUCCAAUGCCGGUCCCAAGCCCGGAUAAAAGUGGAGGGGGCGC,0.02
24,CCGCCUAACACUUCCAAUGCCGGUCCCAAGCCCGGAUAAAAGUGGAGGGGGCGU,0.04
